# Assay outcomes: PubChem BioAssay, several laboratories
# Beta2AR agonist: beta2AR agonists driving receptor internalization, primary screen, cell-based, FAP fluorogen, flow cytometry | AID 504454, 2011 | Beta-2 adrenergic receptor (Homo sapiens), P07550 | hit rate 0.43% among 340,000 | Am2.2-beta2AR cells | response, % (no concentration beside the values);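 active means response above a set limit, near 3 SD of response in nonfluorescent compounds, cut at about 42% in these data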
# Rin1-Abl PPI inh: inhibitors of Rin1-Abl protein binding, primary screen, biochemical, TR-FRET; Tyrosine-protein kinase ABL1 (Homo sapiens) + Ras and Rab interactor 1 (Homo sapiens), …; inhibition, % at 7.35 µM; hit rate 0.4% among 360,000; in the data active means inhibition above about 5%, passing the limit was not always enough
# Arr AP2 block: inhibitors of beta-arrestin/AP2 binding, primary screen, biochemical, GPCR trafficking, flow cytometry | FITC-arrestin peptide / GST-AP2 beads; AP2 beta2 appendage carries R879A mutation | hit rate 0.31% among 340,000 | beta-arrestin 1 C-terminal peptide binding to AP2 beta2-adaptin appendage (human) | inhibition, % at 10 µM;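 active means inhibition above a set limit, near 3 SD of compounds lacking own fluorescence, cut at about 54% in these data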;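 further: plate controls were DMSO wells for no effect and 5 µM unlabelled arrestin peptide for full effect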
#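 Assay system: GST-AP2 R879A bound to glutathione beads, E. coli-expressed; Medium: PBS with 0.05% Tween 20 and 0.1% BSA; Also added: fluorescein-tagged arrestin peptide at 50 nM final; Timing: 12 min plus 1 h, RT; Measured by: flow cytometry, FL1 (488/535 nm); Evaluation: percent drop in bead-associated FITC signal.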
# MBD2 DNA inh: inhibitors of MBD2 binding to methylated DNA, primary screen, biochemical, TR-FRET, DNA-binding domain, human. hit rate 0.31% among 370,000. MBD2 binding to methylated oligonucleotide. inhibition, % at 4.4 µM; in the data active means inhibition above about 13%
# Target sequence (Q9UBB5 whole entry, looked up, the tested form may be a part): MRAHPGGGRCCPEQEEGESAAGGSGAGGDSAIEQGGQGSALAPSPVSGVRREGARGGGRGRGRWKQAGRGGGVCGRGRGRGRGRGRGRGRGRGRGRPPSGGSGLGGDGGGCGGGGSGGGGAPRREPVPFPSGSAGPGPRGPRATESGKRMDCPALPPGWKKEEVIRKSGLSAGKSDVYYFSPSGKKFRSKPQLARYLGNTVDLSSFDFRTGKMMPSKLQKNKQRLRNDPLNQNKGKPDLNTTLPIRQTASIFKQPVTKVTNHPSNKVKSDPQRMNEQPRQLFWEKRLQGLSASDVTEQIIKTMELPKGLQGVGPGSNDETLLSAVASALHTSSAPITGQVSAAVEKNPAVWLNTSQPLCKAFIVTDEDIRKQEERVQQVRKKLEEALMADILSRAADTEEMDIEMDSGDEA
# UHRF1 MBD2 ctr: UHRF1 methylated DNA binding inhibitors, primary screen, counter-screen for MBD2 inhibitor project, biochemical, TR-FRET, human UHRF1, single concentration; hit rate 0.75% among 370,000; inhibition, % at 4.4 µM; UHRF1 binding to methylated oligo; in the data active means inhibition above about 21%;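 further: UHRF1 SRA domain binding a hemimethylated CpG hairpin DNA probe; 0% = median of test compound wells and 100% = reference inhibitor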
# ABHD5-PLIN5 inh: ABHD5-PLIN5 interaction inhibitors, primary screen, cell lysate, split luciferase complementation, luminescence. Perilipin-5 (Homo sapiens) + 1-acylglycerol-3-phosphate O-acyltransferase ABHD5 (Homo …. Split G. princeps luciferase complementation, 4 h. inhibition, % at 4 µM. hit rate 0.78% among 360,000. AID 602281, 2012;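 active means inhibition above the mean inhibition across every tested compound plus 3 SD, cut at about 22% in these data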;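 further: 0% = DMSO only wells and the 100% control is not disclosed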
# ABHD5 PLIN5 conf: ABHD5-PLIN5 interaction inhibitors, confirmation, biochemical, luminescence | shares compounds with ABHD5-PLIN5 inh | inhibition, % at 4 µM | hit rate 67% among 2,200; in the data active means inhibition above about 23%;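 further: 0% = DMSO vehicle wells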
# HNF4 split-luc: HNF4 dimerization inhibitors, counter-screen for ABHD5-PLIN5 interaction inhibitor project, biochemical, split-luciferase complementation, luminescence | shares compounds with ABHD5-PLIN5 inh | inhibition, % at 4 µM | hit rate 77% among 2,200;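 active means mean inhibition across replicate wells exceeding the computed hit threshold, cut at about 13% in these data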;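 further: light from luciferase halves that rejoin when HNF4 fusion proteins dimerize; 0% = DMSO only wells and the 100% control is not given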
# * = called active by the depositor; x = not tested or not shown. A selection: hits, their analogues and other compounds. The true share with any hit is near 2.5%.
SMILES,Beta2AR agonist,Rin1-Abl PPI inh,Arr AP2 block,MBD2 DNA inh,UHRF1 MBD2 ctr,ABHD5-PLIN5 inh,ABHD5 PLIN5 conf,HNF4 split-luc
CC(C)CNc1cccc2c1S(=O)(=O)N(Cc1cn(Cc3ccc(F)cc3)nn1)Cc1ccccc1O2,x,x,x,1.8,1.7,x,x,x
CNC(=S)N(C)/N=C1/C(=O)N(Cc2c(Cl)cccc2Cl)c2ccccc21,28.7,-0.7,3.8,-0.5,-5.1,26.7*,-3.8,15.9*
O=C1CC(c2ccccc2)CC(=O)C1CS(=O)(=O)c1ccccc1 (stereo not drawn),-5.5,1.7,23.2,2.9,-1.9,34.0*,48.5*,104.7*
COc1ccc(COc2cccc(C=O)c2)cc1,24.4,-0.9,7.2,0.8,-4.3,-10.4,x,x
Cc1ccccc1NC(=O)CNC(=O)c1ccc(C(F)(F)F)cc1,7.3,0.9,10.2,-2.6,0.0,-0.6,x,x
COC(=O)C1CN(Cc2cn(Cc3ccc(F)cc3)nn2)CCS(=O)(=O)N1Cc1ccc(F)cc1 (stereo not drawn),x,x,x,5.0,16.2,x,x,x
CCN(CC)C(=O)CC[C@H]1CC[C@]2(CCCN(C(=O)c3ccccc3)C2)O1,x,x,x,7.7,1.5,x,x,x
COCCCNC(=O)C[C@H]1C[C@@]2(C(=O)OC)C(=C[C@H](C3CCCC3)O[C@@H]2C)N(CCC2=CCCCC2)C1=O,x,x,x,8.6,1.0,x,x,x
Fc1cccc(Cl)c1/C=N/Nc1ccccn1,1.3,-0.8,10.5,-0.8,-0.5,1.5,x,x
CC(=O)Nc1ccc(NC(=O)c2nc(S(=O)(=O)Cc3ccccc3)ncc2Cl)cc1,13.9,-1.0,-4.2,-2.6,-1.4,57.9*,81.3*,93.7*
COc1ccccc1C(C[N+](=O)[O-])c1c(N)n(C)c(=O)n(C)c1=O (stereo not drawn),2.3,-3.0,-1.1,3.3,2.8,39.3*,32.7*,65.3*
CCCCCCN1CCS(=O)(=O)N(Cc2ccccc2)C(C(=O)OC)C1 (stereo not drawn),x,x,x,-0.2,-0.6,x,x,x
COc1cc(C(=O)Nc2cc(Cl)ccc2-n2cncn2)ccc1OC(F)F,-7.4,0.4,25.1,4.4,5.5,5.6,x,x
CCCOC(=O)CSc1nnc(-c2cc(OC)c(OC)c(OC)c2)o1,3.0,3.0,-1.1,-7.3,-0.6,74.1*,4.8,3.0
CN(c1c2c(nc3ncnn13)CCCC2)C1CCCCC1,x,x,x,-2.3,1.4,x,x,x
CCOC(=O)C1=C(C)NC2=C(C(=O)C(C(=O)OCC)C(c3ccco3)C2)C1c1ccccn1 (stereo not drawn),-4.5,-7.0,6.5,0.1,-2.1,42.1*,2.5,16.7*
Cc1ccc(Cl)cc1NC(=O)C[n+]1ccc(Cc2ccc([N+](=O)[O-])cc2)cc1,2.5,2.1,3.3,4.7,1.0,24.2*,15.1,-2.0
C=CCn1c(SCC(=O)NC2CCCC2)nc2scc(-c3ccco3)c2c1=O,-7.7,1.1,10.6,4.6,-3.5,43.2*,36.4*,86.3*
CCC[C@H]1[C@@H](OC(=O)Oc2ccc([N+](=O)[O-])cc2)CC[C@@]23CCCN2C(=O)CCC[C@@H]13,x,x,x,3.8,-1.0,x,x,x
CCCCNC1C(CC)C(CCC)C(C#N)(C#N)C1(C#N)C#N (stereo not drawn),20.8,2.4,0.5,x,x,28.5*,64.1*,52.6*
NC1=NS(=O)(=O)Nc2ccccc21,x,x,x,-0.4,1.1,x,x,x
CC(=O)Nc1ccc(NC(=O)CCCc2c[nH]c3ccccc23)cc1,20.9,3.2,10.6,0.4,9.2,3.4,x,x
COC(=O)c1ccc(/C=C/C(=O)c2ccc(OC)c(OC)c2)cc1,9.4,-0.1,-11.2,x,x,32.9*,65.6*,60.7*
CC1CCC(C(=O)NNC(=O)c2cc(-c3ccco3)[nH]n2)CC1 (stereo not drawn),4.4,-3.4,8.1,-1.0,0.5,27.0*,3.1,0.7
CC(=O)/C(=N\Nc1ccccc1Cl)Sc1nnc(-c2ccccc2)n1-c1ccccc1,-21.3,-2.1,-3.0,-3.2,1.6,4.7,x,x
SMILES,Beta2AR agonist,Rin1-Abl PPI inh,Arr AP2 block,MBD2 DNA inh,UHRF1 MBD2 ctr,ABHD5-PLIN5 inh,ABHD5 PLIN5 conf,HNF4 split-luc
COC1OC2COC(c3ccccc3)OC2C(NC(C)=O)C1OC(C)=O (stereo not drawn),x,-0.1,x,-8.2,1.0,-3.1,x,x
Cc1nc2ccc(S(=O)(=O)NCC(=O)NCc3ccc(F)cc3)cc2s1,x,x,x,-1.0,3.7,x,x,x
O=C(CCCN1C(=O)S/C(=C\C=C\c2ccccc2)C1=O)Nc1ccc(C(=O)O)cc1,-0.4,2.1,5.5,-1.3,-0.2,34.2*,19.0,19.5*
O=C(/C=C/c1ccc(Br)cc1)c1ccc(NC2=NCCCS2)cc1,32.7,1.5,1.3,-5.7,-2.6,88.6*,95.0*,83.9*
CCCCCCCCN1C(=O)[C@@H](CC(=O)N2CCCCC2)C[C@@]2(C(=O)OC)C1=C[C@H](C(C)C)O[C@@H]2C1CC1,x,x,x,-0.2,0.7,x,x,x
O=C1NC(=O)/C(=C/c2ccc(N3CCOCC3)o2)N1,1.5,-0.4,-4.1,-8.9,-1.9,28.5*,26.5*,47.4*
O=C1/C(=C/c2ccc(O)cc2)COc2ccccc21,-3.8,1.0,-1.9,-0.1,-3.1,24.7*,49.9*,59.6*
O=[N+]([O-])c1ccc(S(=O)Cc2ccccc2)c([N+](=O)[O-])c1 (stereo not drawn),49.3*,5.7,1.1,-1.3,-2.9,95.1*,100.5*,109.8*
CCOc1cc(/C=N/n2cnnc2)ccc1OCC(=O)Nc1ccccc1OC,-7.2,3.1,-2.7,-1.7,-2.3,-8.5,x,x
Cc1ccc(NN2C(=O)C=C(c3ccccc3)C2=O)cc1,x,4.8,x,1.8,20.9*,91.8*,99.7*,105.0*
Cc1cccc(C)c1NC(=O)C[N+](C)(C)CC(O)COc1cccc2ccccc12 (stereo not drawn),-6.6,-6.7,38.3,4.0,1.7,46.7*,34.1*,17.5*
